Tests used:
Assay in all cases: Yeast-based OR sensor, GFP dose-response
Format in all cases: cell-based
[1] = target: T1, OR10S1 (Homo sapiens, UniProt Q8NGN2)
T1 sequence (Q8NGN2 1-331): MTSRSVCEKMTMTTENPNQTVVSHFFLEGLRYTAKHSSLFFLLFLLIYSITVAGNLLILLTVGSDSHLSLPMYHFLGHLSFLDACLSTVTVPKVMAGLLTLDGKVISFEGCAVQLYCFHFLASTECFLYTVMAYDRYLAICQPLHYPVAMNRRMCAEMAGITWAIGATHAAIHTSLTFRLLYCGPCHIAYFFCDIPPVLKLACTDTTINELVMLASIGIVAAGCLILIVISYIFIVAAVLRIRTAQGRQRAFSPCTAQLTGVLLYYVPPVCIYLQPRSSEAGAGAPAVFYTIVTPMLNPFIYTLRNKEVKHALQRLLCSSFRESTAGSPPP
In short: (§1)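 Yeast-codon-optimized human OR in S. cerevisiae PPY140 (Δfar1 Δste2 Δsst2) with PFIG1-eGFP reporter. Cells pre-grown 18 h at 15 °C in SD(HL–), exposed to test compound 0–1000 μM final, 1% DMSO, 4 h at 30 °C. Flow-cytometric geometric mean GFP, 10000 cells; triplicate; two-tailed t test vs DMSO; empty-vector strain run same day; EC50 from dose-response fit.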

[2] = target: T2, OR2T4 (Homo sapiens, UniProt Q8NH00); settings: for increase in the signal after activation: OR2T4, dose-response curve, compared to DMSO control; for increase in percent GFP expression compared to the no receptor control: OR2T4 vs empty-vector control strain; for OR-dependent activation, conclusion in words: OR2T4 vs no OR control; for EC50: GFP expression, 4 h, 0-1000 μM chemical, 1% DMSO
T2 sequence (Q8NH00 1-348): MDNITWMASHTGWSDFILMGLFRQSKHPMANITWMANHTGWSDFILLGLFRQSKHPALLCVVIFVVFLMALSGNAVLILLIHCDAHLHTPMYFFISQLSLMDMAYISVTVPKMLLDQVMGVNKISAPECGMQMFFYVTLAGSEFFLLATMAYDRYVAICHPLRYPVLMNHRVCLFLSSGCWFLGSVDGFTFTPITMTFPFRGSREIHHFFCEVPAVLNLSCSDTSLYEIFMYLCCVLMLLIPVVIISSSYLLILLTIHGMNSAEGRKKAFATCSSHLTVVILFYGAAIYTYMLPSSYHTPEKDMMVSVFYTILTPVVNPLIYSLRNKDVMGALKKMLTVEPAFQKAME
In short: as §1

[3] = target: T3, OR2L13 (Homo sapiens, UniProt Q8N349); settings: OR2L13, dose-response curve, compared to DMSO control
T3 sequence (Q8N349 1-312): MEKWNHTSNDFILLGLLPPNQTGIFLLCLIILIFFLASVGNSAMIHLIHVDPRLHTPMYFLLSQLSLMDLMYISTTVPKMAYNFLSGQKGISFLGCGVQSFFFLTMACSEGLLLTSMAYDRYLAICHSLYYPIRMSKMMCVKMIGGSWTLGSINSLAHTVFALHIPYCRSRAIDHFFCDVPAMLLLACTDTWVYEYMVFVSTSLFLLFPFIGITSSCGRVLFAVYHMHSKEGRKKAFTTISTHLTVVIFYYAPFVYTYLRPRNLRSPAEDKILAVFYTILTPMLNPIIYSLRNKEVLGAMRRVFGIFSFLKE
In short: as §1

[4] = target: T4, OR51B5 (Homo sapiens, UniProt Q9H339); settings: for increase in the signal after activation: OR51B5, dose-response curve, compared to DMSO control
T4 sequence (Q9H339 1-312): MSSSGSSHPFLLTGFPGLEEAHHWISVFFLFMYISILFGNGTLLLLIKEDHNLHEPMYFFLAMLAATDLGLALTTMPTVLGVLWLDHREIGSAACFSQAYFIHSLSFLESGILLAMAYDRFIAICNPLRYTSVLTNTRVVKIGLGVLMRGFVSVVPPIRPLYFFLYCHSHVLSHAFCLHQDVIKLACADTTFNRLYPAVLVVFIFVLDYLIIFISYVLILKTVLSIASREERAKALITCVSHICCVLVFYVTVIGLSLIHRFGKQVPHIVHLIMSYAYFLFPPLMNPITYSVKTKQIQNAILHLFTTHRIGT
In short: as §1

[5] = target: T5, OR2A7 (Homo sapiens, UniProt Q96R45); settings: for EC50: GFP expression, 4 h, 0-1000 μM chemical, 1% DMSO; for OR-dependent activation, conclusion in words: OR2A7 vs no OR control
T5 sequence (Q96R45 1-310): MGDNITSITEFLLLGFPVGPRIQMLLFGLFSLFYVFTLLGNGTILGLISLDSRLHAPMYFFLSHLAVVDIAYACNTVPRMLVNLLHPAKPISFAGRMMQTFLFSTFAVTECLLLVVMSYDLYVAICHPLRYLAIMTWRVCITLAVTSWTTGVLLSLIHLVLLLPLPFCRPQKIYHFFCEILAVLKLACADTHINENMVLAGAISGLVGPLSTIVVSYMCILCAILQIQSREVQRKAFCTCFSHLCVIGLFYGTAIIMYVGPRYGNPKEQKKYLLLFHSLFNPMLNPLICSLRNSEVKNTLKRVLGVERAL
In short: as §1

[6] = target: T6, OR2W3 (Homo sapiens, UniProt Q7Z3T1)
T6 sequence (Q7Z3T1 1-314): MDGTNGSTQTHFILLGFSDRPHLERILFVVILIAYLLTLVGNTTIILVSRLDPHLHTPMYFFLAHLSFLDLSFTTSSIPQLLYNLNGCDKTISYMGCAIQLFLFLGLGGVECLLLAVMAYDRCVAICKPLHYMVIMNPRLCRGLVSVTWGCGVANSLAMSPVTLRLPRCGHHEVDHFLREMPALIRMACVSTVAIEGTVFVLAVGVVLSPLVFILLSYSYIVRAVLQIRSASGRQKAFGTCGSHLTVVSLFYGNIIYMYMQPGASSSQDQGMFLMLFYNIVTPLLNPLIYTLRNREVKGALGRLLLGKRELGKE
In short: as §1

[7] = target: T7, OR2A42 (Homo sapiens, UniProt Q8NGT9)
T7 sequence (Q8NGT9 1-310): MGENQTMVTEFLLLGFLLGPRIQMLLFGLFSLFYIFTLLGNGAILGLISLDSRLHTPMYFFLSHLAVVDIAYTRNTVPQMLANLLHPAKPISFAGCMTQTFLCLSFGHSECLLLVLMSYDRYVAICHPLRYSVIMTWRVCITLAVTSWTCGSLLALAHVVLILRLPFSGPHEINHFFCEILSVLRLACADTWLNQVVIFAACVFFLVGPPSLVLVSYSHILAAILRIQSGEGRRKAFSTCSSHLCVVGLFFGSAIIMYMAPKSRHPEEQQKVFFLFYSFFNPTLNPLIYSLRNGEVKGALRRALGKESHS
In short: as §1

CCCCCCCCC=O [nonanal]
increase in the signal after activation ([1]; OR10S1, dose-response curve, compared to DMSO control): > 2 fold | OR-dependent activation, conclusion in words ([1]; OR10S1 vs no OR control): the no OR control shows a similar increase in GFP expression

CCCCCCCCCCC=O [undecanal]
increase in the signal after activation [2]: > 2 fold | increase in percent GFP expression compared to the no receptor control [2]: 2.3 fold | OR-dependent activation, conclusion in words [2]: confirmed ligand | increase in the signal after activation [3]: > 2 fold

CC(C)=CCC/C(C)=C/CC/C(C)=C/CO [farnesol]
EC50 ([4]; EC50, OR51B5 yeast sensor, GFP expression, 4 h, 0-1000 μM chemical, 1% DMSO): 181 µM | increase in the signal after activation [4]: > 2 fold | OR-dependent activation, conclusion in words ([4]; OR51B5, on/off behavior of the response): nonspecifically activates GFP expression | increase in percent GFP expression compared to the no receptor control ([4]; OR51B5 vs empty-vector control strain): 3 fold | EC50 ([5]; OR2A7 yeast sensor): do not fit a dose–response curve | increase in the signal after activation [2]: > 2 fold | OR-dependent activation, conclusion in words [2]: not a ligand | EC50 ([2]; OR2T4 yeast sensor): could not be fitted | EC50 (fit to dose-response curve) ([6]; OR2W3 yeast sensor, GFP expression, Figure S6): do not fit a dose–response curve | increase in the signal after activation ([7]; OR2A42, dose-response curve, compared to DMSO control): 2 fold | OR-dependent activation, conclusion in words ([7]; OR2A42 vs no OR control): not a ligand | EC50 (fit to dose-response equation) ([7]; OR2A42 yeast sensor, GFP expression): could not be fitted

CC(C)=CCC/C(C)=C\CO [nerol]
signal after activation (in words) ([6]; OR2W3, dose-response curve, Figure S1): did not result in a significant increase in the signal after activation

C=C1CCC2CC1C2(C)C (stereo not drawn) [β-pinene, beta-pinene]
weaker response than with α-pinene ([5]; OR2A7, response relative to α-pinene): 18%

CCCCCCCCCCCC(=O)O [dodecanoic, lauric acid]
increase in the signal after activation [4]: > 2 fold

CC(C)(C)c1ccccc1 [TBB, tert-butylbenzene]
OR-dependent activation, conclusion in words [5]: not OR dependent | OR-dependent activation, conclusion in words [2]: not OR dependent

CC1=CCC2CC1C2(C)C (stereo not drawn) [α-pinene, alpha-pinene]
EC50 ([5]; EC50, OR2A7 yeast sensor): 412 µM | increase in the signal after activation ([5]; OR2A7, dose-response curve, compared to DMSO control): > 2 fold | increase in percent GFP expression compared to the no receptor control ([5]; OR2A7 vs empty-vector control strain): 2.3 fold | OR-dependent activation, conclusion in words [5]: confirmed ligand | EC50 ([2]; EC50, OR2T4 yeast sensor): 659 µM | increase in the signal after activation [2]: > 2 fold | maximal level of GFP expression of OR2T4, higher than that of OR2A7 ([2]; OR2T4 relative to OR2A7): 63% | increase in percent GFP expression compared to the no receptor control [2]: 3 fold | OR-dependent activation, conclusion in words [2]: confirmed ligand

CCCCCCCCCCCCO [dodecanol, 1-dodecanol]
increase in the signal after activation [3]: > 2 fold

Source: publication PMC6482435 (Biochemistry, 2019)
